The source made the active and inactive calls. The calls are words filed in the database; no cut-off is given here.
Legend:
Dipeptidyl peptidase 2 = Dipeptidyl peptidase 2 (Homo sapiens, UniProt Q9UHL4); assay: Inhibition of human DPP2
Prolyl endopeptidase FAP = molecular target: T1, Prolyl endopeptidase FAP (Homo sapiens, UniProt Q12884); assay: Inhibition of human FAP
T1 sequence (Q12884 whole entry): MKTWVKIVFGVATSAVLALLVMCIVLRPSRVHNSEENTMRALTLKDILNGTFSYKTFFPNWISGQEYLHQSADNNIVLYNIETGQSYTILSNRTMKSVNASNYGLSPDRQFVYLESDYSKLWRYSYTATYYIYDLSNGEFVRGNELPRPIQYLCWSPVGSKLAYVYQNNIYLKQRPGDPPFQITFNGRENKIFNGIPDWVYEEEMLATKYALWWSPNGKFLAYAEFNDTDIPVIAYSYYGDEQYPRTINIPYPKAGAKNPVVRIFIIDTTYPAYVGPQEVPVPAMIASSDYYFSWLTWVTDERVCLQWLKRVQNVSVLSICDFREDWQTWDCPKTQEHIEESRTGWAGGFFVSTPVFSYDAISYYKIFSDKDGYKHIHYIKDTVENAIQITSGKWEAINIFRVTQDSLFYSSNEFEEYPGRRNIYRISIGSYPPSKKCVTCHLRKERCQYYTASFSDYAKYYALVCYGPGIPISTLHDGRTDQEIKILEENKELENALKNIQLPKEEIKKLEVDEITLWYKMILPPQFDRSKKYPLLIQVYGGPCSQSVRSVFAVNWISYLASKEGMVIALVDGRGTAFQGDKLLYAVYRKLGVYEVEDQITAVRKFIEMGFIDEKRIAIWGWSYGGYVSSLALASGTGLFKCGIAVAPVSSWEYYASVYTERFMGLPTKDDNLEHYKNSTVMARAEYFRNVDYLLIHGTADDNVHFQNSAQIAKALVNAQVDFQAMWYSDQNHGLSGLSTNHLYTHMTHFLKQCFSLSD

Homo sapiens [1] = species on record: Homo sapiens; assay: Selectivity for ratio of IC50 for human DPP4 to IC50 for human DPP8
Homo sapiens [2] = species on record: Homo sapiens; assay: Selectivity for ratio of IC50 for human DPP4 to IC50 for human DPP2
Homo sapiens [3] = species on record: Homo sapiens; assay: Selectivity for ratio of IC50 for human DPP4 to IC50 for human FAP
[4] = Plasma clearance in rat at 5 mg/kg, iv or 10 mg/kg, po; assay type: ADME, organism-based
Procedure, shortened: (§1)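 Rat pharmacokinetics after dosing at 5 mg/kg iv and 10 mg/kg po. Parameters derived: plasma clearance, oral Cmax, oral half-life, dose-normalised oral AUC and oral bioavailability (F).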

[5] = Cmax in rat at 10 mg/kg, po; assay type: ADME, organism-based; parameters: dose 10 mg/kg, route oral; conditions: in vivo; procedure, shortened: as §1
[6] = Half life in rat at 10 mg/kg, po; assay type: ADME, organism-based; parameters: dose 10 mg/kg, route oral; conditions: in vivo; procedure, shortened: as §1
[7] = Oral bioavailability in rat at 10 mg/kg, po; assay type: ADME, organism-based; conditions: in vivo; procedure, shortened: as §1
hERG (KCNH2) = hERG (KCNH2) (Homo sapiens, UniProt Q12809); assay: Inhibition of human ERG at 10 uM
Sequence of hERG (KCNH2) (Q12809 whole entry): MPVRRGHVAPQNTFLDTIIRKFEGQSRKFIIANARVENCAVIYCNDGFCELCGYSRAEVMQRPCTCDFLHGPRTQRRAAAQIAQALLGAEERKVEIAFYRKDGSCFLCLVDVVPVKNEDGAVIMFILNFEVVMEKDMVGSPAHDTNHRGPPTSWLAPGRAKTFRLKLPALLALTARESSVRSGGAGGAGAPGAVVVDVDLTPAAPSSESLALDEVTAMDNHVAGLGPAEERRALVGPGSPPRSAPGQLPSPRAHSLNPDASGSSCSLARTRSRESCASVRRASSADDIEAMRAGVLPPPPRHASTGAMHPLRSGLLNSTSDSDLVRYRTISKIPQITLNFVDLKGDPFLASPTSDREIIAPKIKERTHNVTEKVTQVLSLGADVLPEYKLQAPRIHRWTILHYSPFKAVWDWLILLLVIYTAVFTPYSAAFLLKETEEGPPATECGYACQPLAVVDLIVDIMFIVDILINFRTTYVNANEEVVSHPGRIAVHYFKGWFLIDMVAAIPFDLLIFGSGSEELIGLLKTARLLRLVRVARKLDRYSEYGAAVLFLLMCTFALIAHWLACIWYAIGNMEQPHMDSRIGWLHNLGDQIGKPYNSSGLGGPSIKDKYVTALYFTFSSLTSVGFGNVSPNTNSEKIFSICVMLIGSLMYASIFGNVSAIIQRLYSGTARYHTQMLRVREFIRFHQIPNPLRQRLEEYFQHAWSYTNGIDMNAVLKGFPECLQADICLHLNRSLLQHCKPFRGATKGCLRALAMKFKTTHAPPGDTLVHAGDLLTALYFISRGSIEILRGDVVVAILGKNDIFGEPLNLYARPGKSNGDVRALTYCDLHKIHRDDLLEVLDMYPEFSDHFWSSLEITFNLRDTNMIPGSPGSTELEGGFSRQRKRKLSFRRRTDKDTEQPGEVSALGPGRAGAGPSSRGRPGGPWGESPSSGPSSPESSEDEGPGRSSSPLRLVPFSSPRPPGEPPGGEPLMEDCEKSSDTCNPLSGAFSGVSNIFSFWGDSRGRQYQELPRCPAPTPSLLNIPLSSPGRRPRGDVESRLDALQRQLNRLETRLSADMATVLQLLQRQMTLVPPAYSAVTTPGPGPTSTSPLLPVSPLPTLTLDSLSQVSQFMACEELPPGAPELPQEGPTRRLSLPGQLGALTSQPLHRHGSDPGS
Procedure, shortened: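 hERG binding; percent inhibition at a test concentration of 10 µM.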

Rattus norvegicus [8] = assay: Inhibition of DPP4 in Wistar rat plasma at 10 mg/kg, po within 30 mins; assay type: functional; conditions: 0.5 h
Procedure, shortened: (§2)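 Adult male Wistar rats (n = 4–6/group) given a single oral gavage of 10 mg/kg in 0.5% methyl cellulose. Tail-vein blood (25–50 µl) taken at timed points and plasma kept frozen. Plasma (10 µl) mixed with 150 µM Gly-Pro-AMC in 25 mM Tris-HCl pH 7.4, 140 mM NaCl, 10 mM KCl, 0.1% BSA. Fluorescence read at ex 390/em 460 nm. Activity in U/mL; mean ± SEM.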

Rattus norvegicus [9] = assay: Inhibition of DPP4 in Wistar rat plasma at 10 mg/kg, po after 24 hrs; assay type: functional, organism-based; parameters: dose 10 mg/kg; procedure, shortened: as §2
Mus musculus [10] = assay: Reduction in glucose excursion in C57BL/6J lean mouse at 1 mg/kg, po pretreated 30 mins before glucose challenge measured after 120 mins by oral glucose tolerance test relative to control; assay type: functional; parameters: scale not given: the % may be the effect or the level left
Procedure, shortened: (§3)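 Fasted overnight: adult male C57BL/6 mice (20–25 g, 6–8 weeks old, n = 6/group), grouped by tail-vein glucometer reading. Oral gavage of test agent in distilled water at −30 min (1, 3 or 10 mg/kg), then 3 g/kg oral glucose (400 mg/mL) at 0 min.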

Mus musculus [11] = assay: Reduction in glucose excursion in C57BL/6J lean mouse at 10 mg/kg, po pretreated 30 mins before glucose challenge measured after 120 mins by oral glucose tolerance test relative to control; assay type: functional; parameters: scale not given: the % may be the effect or the level left; procedure, shortened: as §3
Mus musculus [12] = assay: Reduction in glucose excursion in po dosed C57BL/6J lean mouse pretreated for 30 mins before glucose challenge measured after 120 mins by oral glucose tolerance test; assay type: functional, organism-based; procedure, shortened: as §3
Mus musculus [13] = assay: Reduction in glucose AUC in C57BL/6J diet-induced obese mouse at 1 mg/kg, po pretreated 30 mins before glucose challenge measured after 120 mins by oral glucose tolerance test relative to control; assay type: functional; parameters: scale not given: the % may be the effect or the level left
Procedure, shortened: (§4)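 Male C57BL/6j DIO mice (40–50 g, 27 weeks old, n = 6/group) fasted overnight and grouped by tail-vein glucometer reading. Test agent given by oral gavage in distilled water, then 3 g/kg glucose orally (400 mg/mL in water) 30 min later.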

Mus musculus [14] = assay: Reduction in glucose AUC in C57BL/6J diet-induced obese mouse at 3 mg/kg, po pretreated 30 mins before glucose challenge measured after 120 mins by oral glucose tolerance test relative to control; assay type: functional; parameters: scale not given: the % may be the effect or the level left; procedure, shortened: as §4
Mus musculus [15] = assay: Reduction in glucose AUC in C57BL/6J diet-induced obese mouse at 10 mg/kg, po pretreated 30 mins before glucose challenge measured after 120 mins by oral glucose tolerance test relative to control; assay type: functional; parameters: scale not given: the % may be the effect or the level left; procedure, shortened: as §4
[16] = molecular target: T2, Endothelin-converting enzyme 1 (Homo sapiens) (UniProt P42892); assay: Inhibition of ECE-1 at 10 uM
T2 sequence (whole entry): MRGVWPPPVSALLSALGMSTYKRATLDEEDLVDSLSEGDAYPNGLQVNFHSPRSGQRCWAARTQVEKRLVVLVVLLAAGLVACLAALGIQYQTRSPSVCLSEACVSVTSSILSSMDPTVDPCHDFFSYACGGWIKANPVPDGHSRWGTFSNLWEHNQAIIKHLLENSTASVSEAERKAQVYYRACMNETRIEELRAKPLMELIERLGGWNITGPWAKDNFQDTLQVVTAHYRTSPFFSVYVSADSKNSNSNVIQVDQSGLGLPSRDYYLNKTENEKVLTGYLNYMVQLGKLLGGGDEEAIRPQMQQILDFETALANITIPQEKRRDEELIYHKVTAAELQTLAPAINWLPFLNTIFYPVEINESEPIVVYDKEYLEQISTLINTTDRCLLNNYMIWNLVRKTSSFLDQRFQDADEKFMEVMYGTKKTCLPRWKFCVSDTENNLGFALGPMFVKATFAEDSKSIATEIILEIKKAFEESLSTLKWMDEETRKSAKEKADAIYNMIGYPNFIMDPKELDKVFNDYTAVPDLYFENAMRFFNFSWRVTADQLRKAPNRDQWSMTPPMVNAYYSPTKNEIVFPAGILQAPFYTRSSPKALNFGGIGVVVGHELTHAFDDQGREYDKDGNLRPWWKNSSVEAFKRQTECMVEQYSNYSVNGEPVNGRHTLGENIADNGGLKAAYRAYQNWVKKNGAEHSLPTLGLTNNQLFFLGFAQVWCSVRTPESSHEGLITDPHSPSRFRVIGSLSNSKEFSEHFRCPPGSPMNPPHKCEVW
Procedure, shortened: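 Part of a panel of 167 enzyme assays; percent inhibition at a test concentration of 10 µM.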

CC(C)(CC(=O)N[C@H]1C[C@@H]1c1cccc(Cl)c1)NCC(=O)N1C[C@@H](F)C[C@H]1C#N
IC50 (Dipeptidyl peptidase 2): > 20 µM
IC50 (Prolyl endopeptidase FAP): > 20 µM
Activity (Homo sapiens [1]): > 1300
Activity (Homo sapiens [2]): > 1300
Activity (Homo sapiens [3]): > 1300
clearance [4]: 22 mL/min/kg
Cmax [5]: 621 ng/mL
half-life [6]: 4.8 h
bioavailability [7]: 42%
inhibition at 10 µM (hERG (KCNH2)): 11%
inhibition in vivo at 10 mg/kg (Rattus norvegicus [8]): > 85%
Activity (Rattus norvegicus [9]): inactive
Activity (Mus musculus [10]): 50%
Activity (Mus musculus [11]): 73%
Activity (Mus musculus [12]): Dose-dependent effect
Activity (Mus musculus [13]): 72%
Activity (Mus musculus [14]): 98%
Activity (Mus musculus [15]): 83%
inhibition [16]: 53%

— ChEMBL document CHEMBL1152812, “Novel trans-2-aryl-cyclopropylamine analogues as potent and selective dipeptidyl peptidase IV inhibitors” (Bioorg Med Chem, 2009)
